Laboratory results reported in ChEMBL document CHEMBL1250539, “OGA inhibition by GlcNAc-selenazoline” (Bioorg Med Chem, 2010).
Activity calls are given as the source filed them. The rule behind the calls is not given here.

How the values were obtained:
[1] = target: 3-phosphoinositide-dependent protein kinase 1 (Mus musculus) (UniProt Q9Z2A0); test: Activation of PDK1
[2] = target: T1, Beta-hexosaminidase subunit beta (Homo sapiens) (UniProt P07686); test: Inhibition of human placental lysosomal hexosaminidase B at 5 uM
T1 sequence (whole entry): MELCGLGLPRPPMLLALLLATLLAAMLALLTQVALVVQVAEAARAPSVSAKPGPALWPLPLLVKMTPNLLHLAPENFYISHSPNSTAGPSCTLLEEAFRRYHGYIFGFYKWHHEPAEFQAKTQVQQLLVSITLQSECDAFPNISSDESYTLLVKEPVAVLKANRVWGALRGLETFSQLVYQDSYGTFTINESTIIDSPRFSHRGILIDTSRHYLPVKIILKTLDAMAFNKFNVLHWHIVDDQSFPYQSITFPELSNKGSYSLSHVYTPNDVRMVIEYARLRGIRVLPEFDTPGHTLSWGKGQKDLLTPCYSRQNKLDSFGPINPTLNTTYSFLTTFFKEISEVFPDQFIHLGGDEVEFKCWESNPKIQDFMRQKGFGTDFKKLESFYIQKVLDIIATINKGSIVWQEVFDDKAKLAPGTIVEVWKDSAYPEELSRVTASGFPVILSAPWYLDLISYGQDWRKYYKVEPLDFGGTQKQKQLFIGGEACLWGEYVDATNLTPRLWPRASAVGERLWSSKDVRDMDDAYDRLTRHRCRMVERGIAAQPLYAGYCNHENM

[3] = Competitive inhibition of Streptomyces plicatus hexosaminidase
[4] = target: RAC-alpha serine/threonine-protein kinase (Mus musculus) (UniProt P31750); test: Activation of AKT
Chain of RAC-alpha serine/threonine-protein kinase (Mus musculus) (P31750 whole entry, looked up): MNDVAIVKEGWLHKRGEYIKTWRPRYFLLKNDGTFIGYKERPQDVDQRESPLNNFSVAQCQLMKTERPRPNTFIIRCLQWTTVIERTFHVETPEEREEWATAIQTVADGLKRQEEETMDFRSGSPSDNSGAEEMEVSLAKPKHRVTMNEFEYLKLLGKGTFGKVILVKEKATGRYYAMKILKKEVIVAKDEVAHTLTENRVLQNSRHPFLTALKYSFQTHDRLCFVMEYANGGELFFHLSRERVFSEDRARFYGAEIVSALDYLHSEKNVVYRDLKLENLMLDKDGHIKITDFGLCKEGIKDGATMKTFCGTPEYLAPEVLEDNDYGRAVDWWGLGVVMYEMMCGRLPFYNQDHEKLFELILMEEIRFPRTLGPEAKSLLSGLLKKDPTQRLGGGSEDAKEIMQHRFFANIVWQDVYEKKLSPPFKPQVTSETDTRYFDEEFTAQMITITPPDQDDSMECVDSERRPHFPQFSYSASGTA

HeLa = test: Induction of hyper-O-GlcNAc-ylation in human HeLa cells assessed as increase of O-GlcNAc level at 40 uM after 48 hrs Western blotting; format: functional, cell-based
Method in brief: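 HeLa cells seeded at 1.0 × 10^5 per well in DMEM + 10% FBS, ±40 μM inhibitor, 37 °C, 2 days. Washed in PBS, pelleted and lysed with M-PER reagent. Equal protein (20 μg) separated on 10% gel. Western blot with RL2 anti-O-GlcNAc (1:1000) and IR-dye anti-mouse secondary; infrared imaging.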

3T3-L1 = test: Effect on GLUT4 level in mouse differentiated 3T3L1 cells; format: functional, cell-based
Method in brief: (§1)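 Differentiated 3T3-L1 adipocytes (day 8) were held 16 h in serum-free DMEM with 4 mM glucose, with or without 40 μM inhibitor. They were re-fed and stimulated with 30 nM insulin for 20 min. Surface GLUT4 was photolabeled with 250 μM Bio-ATB-BMPA at 300 nm. Lysate (600 μg) underwent streptavidin pull-down and anti-GLUT4 immunoblotting, and surface GLUT4 was compared with untreated cells.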

[5] = target: T2, Solute carrier family 2, facilitated glucose transporter member 4 (Mus musculus) (UniProt P14142); test: Inhibition of insulin-induced GLUT4 translocation into plasma membrane of mouse differentiated 3T3L1 cells at 40 uM after 16 hrs by Western blotting relative to control; conditions: 3T3-L1
T2 sequence (whole entry): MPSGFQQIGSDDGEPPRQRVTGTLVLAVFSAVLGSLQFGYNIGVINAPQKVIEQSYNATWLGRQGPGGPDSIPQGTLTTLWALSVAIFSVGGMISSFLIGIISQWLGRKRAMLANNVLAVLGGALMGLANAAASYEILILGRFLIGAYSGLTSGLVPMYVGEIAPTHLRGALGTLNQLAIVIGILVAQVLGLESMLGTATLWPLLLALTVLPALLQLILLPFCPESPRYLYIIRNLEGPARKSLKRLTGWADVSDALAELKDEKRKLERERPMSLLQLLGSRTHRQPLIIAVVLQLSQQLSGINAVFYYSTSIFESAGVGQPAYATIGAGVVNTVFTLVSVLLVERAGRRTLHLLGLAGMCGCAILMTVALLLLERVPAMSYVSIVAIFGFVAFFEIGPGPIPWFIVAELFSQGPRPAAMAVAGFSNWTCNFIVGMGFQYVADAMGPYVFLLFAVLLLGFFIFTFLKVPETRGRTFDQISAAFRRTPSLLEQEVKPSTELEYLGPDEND
Method in brief: as §1

[6] = target: T3, Beta-hexosaminidase subunit alpha (Homo sapiens) (UniProt P06865); test: Inhibition of human placental lysosomal hexosaminidase A at 5 uM
T3 sequence (whole entry): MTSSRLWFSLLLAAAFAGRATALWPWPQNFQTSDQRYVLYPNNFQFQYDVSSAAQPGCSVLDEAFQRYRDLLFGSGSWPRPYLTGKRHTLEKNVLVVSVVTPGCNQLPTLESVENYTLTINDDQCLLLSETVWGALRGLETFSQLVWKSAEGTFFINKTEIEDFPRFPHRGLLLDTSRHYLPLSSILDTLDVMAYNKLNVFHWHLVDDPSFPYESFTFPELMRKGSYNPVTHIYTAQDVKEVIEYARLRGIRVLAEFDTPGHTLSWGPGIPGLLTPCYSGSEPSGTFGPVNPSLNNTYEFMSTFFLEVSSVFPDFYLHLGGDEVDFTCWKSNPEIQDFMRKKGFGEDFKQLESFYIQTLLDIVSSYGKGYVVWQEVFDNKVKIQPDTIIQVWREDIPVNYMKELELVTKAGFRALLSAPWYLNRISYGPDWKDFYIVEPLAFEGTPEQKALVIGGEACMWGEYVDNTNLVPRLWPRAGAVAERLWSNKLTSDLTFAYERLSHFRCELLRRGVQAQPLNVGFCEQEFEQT
Method in brief: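 Human placental Hex A was incubated with 50 μM fluorescein di(GlcNAc) substrate ± 5 μM inhibitor in 100 mM citrate/phosphate pH 6.5 without GalNAc at 37 °C for 30 min. The reaction was stopped with 0.5 M Na2CO3 and read by fluorescence (ex 485 / em 535 nm). Percent inhibition was taken against activity without inhibitor.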

HT-29 = test: Induction of hyper-O-GlcNAc-ylation in human HT-29 cells assessed as increase of O-GlcNAc level at 40 uM after 48 hrs Western blotting; format: functional, cell-based
Method in brief: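 HT-29 cells seeded at 1.0 × 10^5 per well in McCoy's 5a + 10% FBS, with or without 40 μM inhibitor, 37 °C for 2 days. Lysed in Tris pH 8.0/DTT/Triton X-100 with protease inhibitors and sonicated. 20 μg protein per lane run on 10% SDS gel and blotted. Probed with anti-O-GlcNAc RL2 (1:1000) and IR-dye anti-mouse secondary; infrared imaging.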

Protein O-GlcNAcase = target: T4, Protein O-GlcNAcase (Homo sapiens, UniProt O60502); test: Inhibition of human O-GlcNAcase after 5 mins by Lineweaver-Burke plot analysis
T4 sequence (O60502 whole entry): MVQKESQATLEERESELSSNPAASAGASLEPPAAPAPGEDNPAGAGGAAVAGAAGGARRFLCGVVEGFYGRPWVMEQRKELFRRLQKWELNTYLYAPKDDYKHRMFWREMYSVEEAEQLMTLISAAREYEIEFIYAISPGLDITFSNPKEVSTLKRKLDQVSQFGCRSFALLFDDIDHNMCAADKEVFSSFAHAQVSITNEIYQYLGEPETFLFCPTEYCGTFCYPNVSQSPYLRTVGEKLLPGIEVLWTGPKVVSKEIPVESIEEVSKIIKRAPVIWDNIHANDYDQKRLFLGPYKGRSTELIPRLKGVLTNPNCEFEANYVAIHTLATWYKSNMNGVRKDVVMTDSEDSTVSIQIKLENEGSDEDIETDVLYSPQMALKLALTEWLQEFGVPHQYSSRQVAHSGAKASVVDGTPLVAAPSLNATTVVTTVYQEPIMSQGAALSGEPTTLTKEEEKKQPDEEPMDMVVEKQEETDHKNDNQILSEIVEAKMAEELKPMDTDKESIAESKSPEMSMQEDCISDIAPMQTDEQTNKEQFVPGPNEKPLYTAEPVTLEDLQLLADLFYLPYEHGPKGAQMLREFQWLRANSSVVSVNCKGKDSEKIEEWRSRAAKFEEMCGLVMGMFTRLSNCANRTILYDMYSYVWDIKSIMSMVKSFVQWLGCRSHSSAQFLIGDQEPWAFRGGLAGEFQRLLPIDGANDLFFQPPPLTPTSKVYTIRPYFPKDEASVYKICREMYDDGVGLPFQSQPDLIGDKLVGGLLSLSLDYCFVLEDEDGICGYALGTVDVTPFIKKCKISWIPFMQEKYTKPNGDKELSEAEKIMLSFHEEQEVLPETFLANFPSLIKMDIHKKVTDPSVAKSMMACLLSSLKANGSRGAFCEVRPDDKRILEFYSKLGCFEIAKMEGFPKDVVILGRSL

Chain of 3-phosphoinositide-dependent protein kinase 1 (Mus musculus) (Q9Z2A0 whole entry, looked up): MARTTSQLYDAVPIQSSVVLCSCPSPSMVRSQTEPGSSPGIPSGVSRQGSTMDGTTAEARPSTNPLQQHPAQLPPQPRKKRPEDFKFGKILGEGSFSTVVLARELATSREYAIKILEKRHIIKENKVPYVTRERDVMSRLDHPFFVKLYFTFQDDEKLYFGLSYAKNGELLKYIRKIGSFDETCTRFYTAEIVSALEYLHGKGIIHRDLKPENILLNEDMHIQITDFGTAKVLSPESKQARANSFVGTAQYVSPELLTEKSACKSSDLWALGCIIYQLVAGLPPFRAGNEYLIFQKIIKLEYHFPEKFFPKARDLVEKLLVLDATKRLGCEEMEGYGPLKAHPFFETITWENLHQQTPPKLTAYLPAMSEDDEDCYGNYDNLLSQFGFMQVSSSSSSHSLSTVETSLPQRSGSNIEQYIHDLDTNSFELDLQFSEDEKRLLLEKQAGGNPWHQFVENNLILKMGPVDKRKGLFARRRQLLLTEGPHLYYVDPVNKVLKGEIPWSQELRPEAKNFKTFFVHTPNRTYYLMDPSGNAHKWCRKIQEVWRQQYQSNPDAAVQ

CC1=N[C@@H]2[C@@H](O)[C@H](O)[C@@H](CO)O[C@@H]2S1
Activity [1]: Active | inhibition [2]: Active | Ki [3]: 20 µM | Activity [4]: Active | Activity (HeLa): Active | Activity (3T3-L1): inactive | inhibition [5]: 43% | inhibition [6]: Active | Activity (HT-29): Active

CC1=N[C@@H]2[C@@H](O)[C@H](O)[C@@H](CO)O[C@@H]2[Se]1
Activity [1]: Active | inhibition [2]: Active | Ki [3]: 170 µM | Activity [4]: Active | Activity (HeLa): Active | Activity (3T3-L1): inactive | inhibition [5]: 16.3% | inhibition [6]: Active | Ki (Protein O-GlcNAcase): 0.7 µM | Activity (HT-29): Active
